For assay [1], the system named is A-375. The experiment in a line: Cytotoxicity against human A375 cells pre-treated with 20 uM p38 inhibitor […] for 1 hr followed by 8 ug/mL compound exposure for 18 hrs by MTT assay. Type of assay: functional, cell-based. In outline: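 A375 cells pretreated 1 h with 20 µM SP600125 (JNK) or SB203580 (p38), then exposed to compound at 8 µg/ml for 18 h. Viability by MTT (formazan in DMSO, 570 nm), expressed as % of control.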
Background: Tetrazolium assays rely on reduction of a dye to a coloured formazan, in cell work by metabolically active cells.

The test system of assay [2] is A-375. The experiment in a line: Reduction in Trx expression in human A375 cells at 2 ug/mL incubated for 6 hrs followed by irradiation with 8 Gy X-ray at 37 degC for 12 hrs by Western blotting method. In kind it is functional, cell-based.
In assay [3] the test system is A-375. In words: Cytotoxicity against human A375 cells after 18 hrs by MTT assay. Type of assay: functional, cell-based. To be noted: A-375, 18 h. In outline: (§1)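 A375 cells (DMEM, 10% FBS, 37 °C, 5% CO2) seeded at 4 × 10⁴ cells/well and grown to 70–80% confluence. Treated with 0, 1, 2, 4, 8, 16 or 32 µg/ml for 6 h, then given 0 or 8 Gy X-ray (linear accelerator, 1.5 Gy/min), then 12 h more at 37 °C. MTT 4 h, formazan dissolved in DMSO, read at 570 nm; % of control; three repeats.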

The subject of assay [4] is A-375. The experiment in a line: Cytotoxicity against human A375 cells incubated for 6 hrs followed by irradiation with 8 Gy X-ray at 37 degC for 12 hrs by MTT assay. Type of assay: functional, cell-based. The note with it: A-375, light or radiation study. The essentials:
as §1

Assay [5] deals with A-375. In words: Induction of cell cycle arrest in human A375 cells assessed as accumulation at G1/G0 phase at 4 ug/mL incubated for 18 hrs by propidium iodide staining based flow cytometry (reference value: 48.9%). Type of assay: functional. The essentials:
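A375 cells treated at 10 or 4 µg/ml for 6 h, given 0 or 8 Gy X-ray, then 12 h more. Trypsinized, washed in PBS, fixed overnight in ice-cold 75% ethanol at −20 °C. Stained with propidium iodide, 30 min at 37 °C in the dark; DNA content and sub-G1 population read by flow cytometry.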
(In general: Flow cytometry measures light scatter and fluorescence of single cells or particles in a stream.)

Assay [6] deals with A-375. In words: Increase in Bax expression in human A375 cells at 4 ug/mL incubated for 6 hrs followed by irradiation with 8 Gy X-ray at 37 degC for 12 hrs by Western blotting method. Type of assay: functional, cell-based. In outline:
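A375 cells pretreated 6 h with compound at 4 µg/ml, given 0 or 8 Gy X-ray, then incubated 12 h more. Lysed in RIPA buffer, pH 7.4, with protease and phosphatase inhibitors; 50 µg protein run on SDS-PAGE and blotted to nitrocellulose. Blocked in 5% milk; primary antibodies 1:1000, 10 h at 4 °C; HRP secondary 1:2000.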

Assay [7] has as its system A-375. The experiment in a line: Reduction in Bcl-2 expression in human A375 cells at 4 ug/mL incubated for 6 hrs followed by irradiation with 8 Gy X-ray at 37 degC for 12 hrs by Western blotting method. In kind it is functional, cell-based. The essentials: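 A375 cells given […] for 6 h, then 0 or 8 Gy X-ray at 1.5 Gy/min and 12 h further culture. Lysis in ice-cold RIPA, pH 7.4, with protease and phosphatase inhibitors; protein by BCA. […] protein per lane on SDS-PAGE, transferred to nitrocellulose. Blocked in 5% milk/TBST. Primary 1:1000, 10 h, 4 °C; HRP secondary 1:2000, 1.5 h.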
On the technique in general: In western blotting, separated proteins are transferred to a membrane and probed.

Converted amounts (≈) assume the structure as drawn. The source made the active and inactive calls. The rule behind the calls is not given here.

The IC50 is the point on the concentration scale where inhibition reaches its midpoint. Low values mean inhibition by little substance, high ones a need for much substance. With `COc1cc(-c2nc3cc(-c4ccc5n[se]nc5c4)ccc3[nH]2)cc(OC)c1OC`, the outcome with A-375 [1] was inactive. The outcome in the assay with A-375 [2], with A-375 [6] and in the assay on A-375 [7] was Active. Besides, the values for the IC50 with A-375 [3] and in the assay on A-375 [4] were 12.4 µg/mL (≈ 26.6 µM) and 2.2 µg/mL (≈ 4.73 µM), respectively. Besides, the Activity with A-375 [5] is listed as 21.6%.

Source of the values: ChEMBL document CHEMBL3352644, “Selenadiazole derivatives as potent thioredoxin reductase inhibitors that enhance the radiosensitivity of cancer cells” (Eur J Med Chem, 2014).
